IDH1 R132H inh = blocks human IDH1 R132H reductase activity | diaphorase/resazurin fluorescence, 60 min | inhibition, % at 10 µM | 70,000 compounds, 0.18% hits | AID 624101; in the data active = inhibition above about 34%; inconclusive = no clear call, values can overlap the other calls; inactive = below about 11%;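 also: 0% = DMSO and 100% = no enzyme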
Target sequence (O75874 whole entry R132H): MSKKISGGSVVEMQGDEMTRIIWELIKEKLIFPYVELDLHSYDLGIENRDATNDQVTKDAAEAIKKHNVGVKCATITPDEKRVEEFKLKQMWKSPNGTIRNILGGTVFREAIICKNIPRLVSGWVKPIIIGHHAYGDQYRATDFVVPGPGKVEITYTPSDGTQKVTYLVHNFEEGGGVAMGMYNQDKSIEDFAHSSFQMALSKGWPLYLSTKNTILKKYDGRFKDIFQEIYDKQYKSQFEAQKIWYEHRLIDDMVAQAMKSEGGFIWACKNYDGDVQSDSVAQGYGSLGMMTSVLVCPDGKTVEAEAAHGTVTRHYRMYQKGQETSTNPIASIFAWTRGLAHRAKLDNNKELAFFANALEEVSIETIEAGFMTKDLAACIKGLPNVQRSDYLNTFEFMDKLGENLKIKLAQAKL
T cruzi growth-1 = T. cruzi proliferation inhibition | 77,000 compounds, 5.9% hits | inhibition, % at 8.34 µM | T. cruzi beta-gal in NIH3T3, GalScreen luminescence, 90 h;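 active = mean inhibition above about 93%, with at least 55% of replicates each passing it, limit read from the data, passing the limit was not always enough; inconclusive = only one of those two conditions holds; inactive = neither condition holds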
GASC1 inh = KDM4C (human) demethylase inhibition; GST-KDM4C 2-372, H3K9me3 peptide, LANCE TR-FRET; inhibition, % at 12.5 µM; 96,000 compounds, 0.15% hits; AID 720574;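 active = mean replicate inhibition above about 25%, with at least 55% of replicates also reaching it, limit read from the data, passing the limit was not always enough; inconclusive = only one of those two conditions met; inactive = neither condition met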
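Assay system: GST-GASC-1 enzyme fragment 2-372 | Amount: 10 nM enzyme | Medium: HEPES buffer, pH 7.5, plus ascorbate | Reagent: H3K9me3 peptide substrate, Fe(II), 2-oxoglutarate | Doses: Single-point compound screen | Incubation: 30 min demethylation and 1 h detection at room temperature | Measured by: LANCE TR-FRET, excitation 340 nm, emissions 618 and 671 nm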
Pf Dd2 inh = blocks growth of Plasmodium falciparum Dd2 parasites | P. falciparum Dd2 growth, SYBR Green, 72 h; hits give low values | activity change, % at 10 µM | 94,000 compounds, 2.3% hits | AID 1159554; in the data active = activity change below about -80%; inconclusive = no clear call, values can overlap the other calls
T cruzi growth-2 = blocks T. cruzi growth in NIH3T3 host cells. T. cruzi beta-gal in NIH3T3, GalScreen luminescence, 90 h. inhibition, % at 8.35 µM. 5,600 compounds, 72% hits. shares compounds with T cruzi growth-1;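 active = mean replicate inhibition above about 95% and at least 55% of replicates individually reaching it, limit read from the data; inconclusive = only one of the two criteria is met; inactive = neither criterion is met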
T cruzi growth-3 = inhibitors of T. cruzi proliferation | shares compounds with T cruzi growth-1 | T. cruzi beta-gal in NIH3T3, GalScreen luminescence, 90 h | inhibition, % at 2.09 µM | 5,600 compounds, 21% hits | AID 651740;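 active = mean inhibition above about 95%, with at least 55% of replicates also reaching it, limit read from the data; inconclusive = meets just one of the two conditions; inactive = meets neither condition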;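 also: plate controls were neutral control median for no effect and positive control median for full effect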
3T3 cytotox = kills mouse NIH/3T3 fibroblasts; shares compounds with T cruzi growth-1; NIH/3T3 viability, CellTiter-Glo ATP luminescence, 90 h; cytotoxicity (signal decrease), % at 8.35 µM; 5,600 compounds, 14% hits; AID 651742;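 active = mean signal decrease across replicates above about 35% based on untreated-well scatter, with enough replicates individually passing, limit read from the data; inconclusive = no rule stated though some were filed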;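 also: 0% = median of neutral control wells and 100% = median of positive control wells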
3T3 cytotox 2 = cytotoxicity in mouse NIH/3T3 fibroblasts; shares compounds with T cruzi growth-1; NIH/3T3 viability, CellTiter-Glo ATP luminescence, 90 h; inhibition, % at 24.9 µM; 5,600 compounds, 56% hits; AID 651744;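 active = mean loss of cell viability signal at or above a set limit, and enough replicates individually reaching it; inconclusive = meets only the mean limit or only the replicate share; inactive = meets neither condition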;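 also: 0% = median of neutral control wells and 100% = median of positive control wells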
Starred values were filed as active, the others as inactive; ? = inconclusive; . = not tested or not shown; + = active, no number. An excerpt weighted towards active compounds, which were near 5.9% of everything screened.

SMILES	IDH1 R132H inh	T cruzi growth-1	GASC1 inh	Pf Dd2 inh	T cruzi growth-2	T cruzi growth-3	3T3 cytotox	3T3 cytotox 2
O=C(Cc1cccnc1)N1CCCCN2[C@H](C1)[C@H](c1ccc(/C=C/c3ccccc3)cc1)[C@@H]2CO	.	94	-1	-10	.	.	.	.
CO[C@H]1[C@H](O)[C@H](O[C@H]2CC[C@]3(C)C4CC[C@]5(C)[C@H](C6=CC(=O)OC6)CC[C@]5(O)C4CC[C@@H]3C2)O[C@@H](C)[C@@H]1O[C@@H]1O[C@H](CO[C@@H]2O[C@H](CO)[C@@H](O)[C@H](O)[C@H]2O)[C@@H](O)[C@H](O)[C@H]1O (some centres not stated)	0	.	.	.	.	.	.	.
Cc1ccccc1OCCCn1cc(C(=O)C(C)(C)C)c2ccccc21	-1	.	.	.	.	.	.	.
O=C(Cc1ccccc1)N1CCCCN2[C@H](CO)[C@H](c3ccc(C#CC4(O)CCCC4)cc3)[C@H]2C1	.	100*	-1	-11	62	53	-8	30*
O=C(Cc1ccccc1)N1C[C@@H]2[C@H](c3ccccc31)[C@H](CO)N2Cc1ccccc1	.	97*	0	-16	101*	100*	-13	26
O=C(NC(=O)c1ccccc1Cl)Nc1ccc2c(c1)S(=O)(=O)C=C2	-2	.	.	.	.	.	.	.
O=C(Cc1ccncc1)N1CCCCN2[C@@H](CO)[C@H](c3ccc(C#Cc4ccccc4F)cc3)[C@@H]2C1	.	112*	0	-42	112*	79	50*	104*
O=C(Cc1cccnc1)N1CCCCN2[C@H](CO)[C@H](c3ccc(C#CC4CC4)cc3)[C@H]2C1	.	-208	.	-31	.	.	.	.
N#Cc1cccc(-c2ccc([C@H]3[C@@H](CO)N4CCCCN(C(=O)Cc5ccccc5)C[C@@H]34)cc2)c1	.	110*	0	30	103*	77	-5	0
CCOC(=O)c1ncn2c1C1CCCN1C(=O)c1cc(OC)ccc1-2 (configuration not stated)	0	.	.	.	.	.	.	.
CC(/C=C/C(=O)NO)=C\c1ccccc1OC[C@@H]1C=C2c3cccc4[nH]cc(c34)C[C@H]2N(C)C1	0	.	.	.	.	.	.	.
CCCN1CCc2cc(O)cc3c2[C@H]1Cc1ccc(O)c(O)c1-3	44*	.	.	.	.	.	.	.
COc1cccc(-c2ccc([C@@H]3[C@@H](CO)N4CCCCN(C(=O)Cc5ccncc5)C[C@H]34)cc2)c1	.	114*	0	-31	102*	38	25	38*
CC(=O)O[C@@H](c1nc2ccccc2c(=O)n1[C@@H]1C[C@@]2(OC1=O)c1ccccc1N1C(=O)[C@H](C)N(O)[C@@H]12)C(C)C	0	.	.	.	.	.	.	.
COc1ccc(C#Cc2ccc([C@H]3[C@@H](CO)N4CCCCN(C(=O)Cc5ccccc5)C[C@@H]34)cc2)cc1	.	87	-2	-34	.	.	.	.
O=C(Cc1cccnc1)N1CCCCN2[C@H](CO)[C@H](c3ccc(/C=C/c4ccccc4)cc3)[C@@H]2C1	.	119*	0	8	114*	102*	?	79*
O=C(Cc1ccccn1)N1CCCCN2[C@@H](CO)[C@@H](c3ccc(-c4ccccc4)cc3)[C@@H]2C1	.	113*	1	-21	?	68	-9	15
N#Cc1cccc(-c2ccc([C@@H]3[C@H](CO)N4CCCCN(C(=O)Cc5ccccc5)C[C@@H]34)cc2)c1	.	100*	-1	-24	104*	40	-1	57*
COc1ccc(-c2ccc([C@H]3[C@H]4CN(C(=O)Cc5ccncc5)CCCCN4[C@H]3CO)cc2)cc1	.	70	-1	-4	.	.	.	.
COc1ccc(C#Cc2ccc([C@@H]3[C@@H](CO)N4CCCCN(C(=O)Cc5ccncc5)C[C@H]34)cc2)cc1	.	111*	0	-51	107*	81	31	106*
OC[C@H]1[C@H]2c3ccccc3NC[C@H]2N1Cc1cccnc1	.	61	0	-10	.	.	.	.
N#Cc1cccc(-c2ccc([C@H]3[C@@H](CO)N4CCCCN(C(=O)Cc5ccncc5)C[C@H]34)cc2)c1	.	81	-1	-24	.	.	.	.
CNCC(O)c1ccc(O)c(OC)c1 (configuration not stated)	-1	.	.	.	.	.	.	.

High-throughput results: PubChem BioAssay, Broad Institute
